According to ChEMBL document CHEMBL3621177, “Modulation of the Interaction between a Peptide Ligand and a G Protein-Coupled Receptor by Halogen Atoms” (ACS Med Chem Lett, 2015):
pKi: −log10 of the molar value.

Tests used:
[1] = Displacement of [3H]diprenorphine from zebrafish mu opioid receptor expressed in HEK293 cell membranes by radioligand displacement assay; design: species or system Danio rerio
Method in brief: (§1)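 Competition binding on membranes from stably transfected HEK293 cells expressing the zebrafish μ, δ1a or δ1b receptor. Cells were grown to 80% confluence, harvested and pelleted before membrane preparation. [3H]-diprenorphine served as radioligand. Nonspecific binding was defined with 10 μM naloxone. Data were fitted to a one-site displacement model.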

[2] = Displacement of [3H]diprenorphine from zebrafish delta1a opioid receptor expressed in HEK293 cell membranes by radioligand displacement assay; design: species or system Danio rerio; method in brief: as §1
[3] = Displacement of [3H]diprenorphine from zebrafish delta1b opioid receptor expressed in HEK293 cell membranes by radioligand displacement assay; design: species or system Danio rerio; method in brief: as §1
[4] = species: Danio rerio; assay: Selectivity index, ratio of Ki for zebrafish delta1a opioid receptor to Ki for zebrafish mu opioid receptor

Structure (SMILES)	pKi [1]	pKi [2]	pKi [3]	Ratio Ki [4]
CC(C)C[C@H](NC(=O)[C@H](Cc1ccc(F)cc1)NC(=O)CNC(=O)CNC(=O)[C@@H](N)Cc1ccc(O)cc1)C(=O)O	6.68	7.93	7.98	–
CC(C)C[C@H](NC(=O)[C@H](Cc1ccc(Br)cc1)NC(=O)CNC(=O)CNC(=O)[C@@H](N)Cc1ccc(O)cc1)C(=O)O	6.54	7.47	7.56	–
CC(C)C[C@H](NC(=O)[C@H](Cc1ccc(Cl)cc1)NC(=O)CNC(=O)CNC(=O)[C@@H](N)Cc1ccc(O)cc1)C(=O)O	6.51	7.35	7.39	–
NC(=O)[C@H](Cc1ccccc1)NC(=O)[C@H](Cc1c[nH]c2ccccc12)NC(=O)[C@@H]1CCCN1C(=O)[C@@H](N)Cc1ccc(O)cc1 [ENDOMORPHIN-1]	7.48	5.07	5.21	258
CC(C)C[C@H](NC(=O)[C@H](Cc1ccccc1Cl)NC(=O)CNC(=O)CNC(=O)[C@@H](N)Cc1ccc(O)cc1)C(=O)O	5.92	7.37	7.24	–
CC(C)C[C@H](NC(=O)[C@H](Cc1ccc(I)cc1)NC(=O)CNC(=O)CNC(=O)[C@@H](N)Cc1ccc(O)cc1)C(=O)O	6.27	7.35	7.28	–
CC(C)C[C@H](NC(=O)[C@H](Cc1ccccc1F)NC(=O)CNC(=O)CNC(=O)[C@@H](N)Cc1ccc(O)cc1)C(=O)O	5.65	6.94	7.04	–
CC(C)C[C@H](NC(=O)[C@H](Cc1ccccc1Br)NC(=O)CNC(=O)CNC(=O)[C@@H](N)Cc1ccc(O)cc1)C(=O)O	5.84	7.62	7.49	–
NC(=O)[C@H](Cc1ccc(Cl)cc1)NC(=O)[C@H](Cc1c[nH]c2ccccc12)NC(=O)[C@@H]1CCCN1C(=O)[C@@H](N)Cc1ccc(O)cc1	7.14	5.77	5.63	–
NC(=O)[C@H](Cc1ccc(F)cc1)NC(=O)[C@H](Cc1c[nH]c2ccccc12)NC(=O)[C@@H]1CCCN1C(=O)[C@@H](N)Cc1ccc(O)cc1	7.29	5.27	5.32	–
CC(C)C[C@H](NC(=O)[C@H](Cc1ccccc1I)NC(=O)CNC(=O)CNC(=O)[C@@H](N)Cc1ccc(O)cc1)C(=O)O	6.40	7.81	7.54	–
NC(=O)[C@H](Cc1ccc(Br)cc1)NC(=O)[C@H](Cc1c[nH]c2ccccc12)NC(=O)[C@@H]1CCCN1C(=O)[C@@H](N)Cc1ccc(O)cc1	6.87	5.72	5.57	–
NC(=O)[C@H](Cc1ccc(I)cc1)NC(=O)[C@H](Cc1c[nH]c2ccccc12)NC(=O)[C@@H]1CCCN1C(=O)[C@@H](N)Cc1ccc(O)cc1	6.53	5.80	5.71	–
